In ChEMBL document CHEMBL1145820, “Design, synthesis, and evaluation of novel boronic-chalcone derivatives as antitumor agents” (J Med Chem, 2003):

How the values were obtained:
Type in all cases: functional, cell-based
MDA-MB-231 = experiment: Inhibitory activity against MDA-MB-231 human breast cell line
In short: (§1)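 Cells kept in DMEM with 5% FBS, 2 mM glutamine and penicillin/streptomycin at 37 °C, 5% CO2. Cells plated and attached for 24 h, then exposed to 0.5-100 µM compound (10 mM DMSO stocks) for 96 h in quadruplicate wells. MTT (1 mg/mL, serum-free medium) was added for 4 h, formazan dissolved in DMSO:ethanol 1:1, and A540 read. IC50 taken from log plots of percent of control; two runs.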

MDA-MB-435 = experiment: Inhibitory activity against MDA-MB-435 human breast cell line
In short: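 Cells kept in IMEM with 5% FBS and 2 mM glutamine at 37 °C, 5% CO2. After 24 h attachment, cells were exposed in quadruplicate wells to 0.5-100 µM compound (10 mM DMSO stocks) for 96 h. Read-out was MTT (1 mg/mL, 4 h), with formazan dissolved in DMSO:ethanol and absorbance at 540 nm. IC50 came from log plots of percent of control vs concentration; assayed twice.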

MCF-10A = experiment: Inhibitory activity against MCF-10A human breast cell line
MCF-12A = experiment: Inhibitory activity against MCF-12A human breast cell line
MCF7 = experiment: Inhibitory activity against Wt-MCF7 human breast cell line; in short: as §1

Row | SMILES | IC50 (MDA-MB-231) | IC50 (MDA-MB-435) | IC50 (MCF-10A) | IC50 (MCF-12A) | IC50 (MCF7)
1 | O=C(/C=C/c1ccc(F)c(Br)c1)c1ccc(B(O)O)cc1 | 9.5 µM | 8.8 µM | 17 µM | 38 µM | 8.5 µM
2 | O=C(/C=C/c1ccc(F)c(F)c1)c1ccc(B(O)O)cc1 | 8.8 µM | 8.8 µM | 18 µM | 39 µM | 7.8 µM
3 | O=C(O)COc1ccc(C(=O)/C=C/c2ccc(Cl)c(Cl)c2)cc1 | 9 µM | 9 µM | 13 µM | 15 µM | 13 µM
4 | O=C(O)COc1ccc(/C=C/C(=O)c2ccc(Cl)c(Cl)c2)cc1 | 18 µM | 13 µM | 12 µM | 28 µM | 15 µM
5 | O=C(/C=C/c1ccc(F)c(Cl)c1)c1ccc(B(O)O)cc1 | 8.5 µM | 16 µM | 25 µM | 22 µM | 6 µM
6 | O=C(/C=C/c1ccc(Cl)c(Cl)c1)c1ccc(B(O)O)cc1 | 9.5 µM | 3.5 µM | 18 µM | 11 µM | 5 µM
7 | O=C(/C=C/c1ccc(I)cc1)c1ccc(B(O)O)cc1 | 8.8 µM | 10 µM | 75 µM | 63 µM | 7 µM
8 | O=C(O)COc1ccc(C(=O)/C=C/c2ccc(I)cc2)cc1 | 44 µM | 18 µM | 44 µM | 38 µM | 9 µM
9 | O=C(/C=C/c1ccccc1)c1ccc[nH]1 | 15 µM | 15 µM | 63 µM | 38 µM | 9 µM
10 | O=C(/C=C/c1ccc(I)cc1)c1ccc(O)cc1 | 8 µM | 4.5 µM | 15 µM | 30 µM | 7 µM
11 | O=C(/C=C/c1ccc(I)cc1)c1ccc(OCB(O)O)cc1 | 11 µM | 18 µM | 38 µM | 100 µM | 9.5 µM
12 | O=C(/C=C/c1ccc(B(O)O)cc1)c1ccc[nH]1 | 23 µM | 15 µM | 38 µM | 60 µM | 19 µM
13 | O=C(/C=C/c1ccc(B(O)O)cc1)c1ccc(Cl)c(Cl)c1 | 8 µM | 4 µM | 18 µM | 15 µM | 5.5 µM
